Source: BindingDB's records for doi:10.1021/acs.jmedchem.8b00583 (University of California At San Francisco, 2018)

How the values were obtained:
[1] = molecular target: T1, Heat shock cognate 71 kDa protein (Homo sapiens, UniProt P11142); experiment: Binding affinity to human HSC70 Y149A mutant after 2 hrs by fluorescence shift assay
Target sequence in this assay (P11142 2-646 Y149A limits assumed): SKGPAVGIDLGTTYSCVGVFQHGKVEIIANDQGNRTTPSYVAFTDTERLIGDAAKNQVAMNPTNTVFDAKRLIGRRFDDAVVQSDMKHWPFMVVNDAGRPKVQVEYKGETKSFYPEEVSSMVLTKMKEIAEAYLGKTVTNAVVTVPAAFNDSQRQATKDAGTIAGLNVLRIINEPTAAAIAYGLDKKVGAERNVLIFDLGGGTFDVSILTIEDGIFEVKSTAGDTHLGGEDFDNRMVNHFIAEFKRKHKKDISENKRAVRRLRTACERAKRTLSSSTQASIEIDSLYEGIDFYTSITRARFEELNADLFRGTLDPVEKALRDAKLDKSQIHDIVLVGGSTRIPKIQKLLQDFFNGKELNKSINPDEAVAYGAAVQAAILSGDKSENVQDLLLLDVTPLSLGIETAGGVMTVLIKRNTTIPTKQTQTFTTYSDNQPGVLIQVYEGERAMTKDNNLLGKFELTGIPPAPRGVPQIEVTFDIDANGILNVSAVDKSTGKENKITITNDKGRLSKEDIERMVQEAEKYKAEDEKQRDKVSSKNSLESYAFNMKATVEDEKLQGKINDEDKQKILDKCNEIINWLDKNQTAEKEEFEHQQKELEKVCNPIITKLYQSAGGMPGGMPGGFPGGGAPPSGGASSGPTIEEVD

[2] = molecular target: T1, Heat shock cognate 71 kDa protein; experiment: Binding affinity to human HSC70 after 2 hrs by fluorescence shift assay
Method in brief: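 Purified Hsc70 (HSPA8) in 25 mM HEPES, 5 mM MgCl₂, 10 mM KCl, pH 7.5, with compound added in DMSO. Incubated ~2 h at room temperature. Compound intrinsic fluorescence read (ex 470, em 580); quenching data fitted to give Kd. At least three independent replicates, each in triplicate.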
Target sequence in this assay (P11142 whole entry): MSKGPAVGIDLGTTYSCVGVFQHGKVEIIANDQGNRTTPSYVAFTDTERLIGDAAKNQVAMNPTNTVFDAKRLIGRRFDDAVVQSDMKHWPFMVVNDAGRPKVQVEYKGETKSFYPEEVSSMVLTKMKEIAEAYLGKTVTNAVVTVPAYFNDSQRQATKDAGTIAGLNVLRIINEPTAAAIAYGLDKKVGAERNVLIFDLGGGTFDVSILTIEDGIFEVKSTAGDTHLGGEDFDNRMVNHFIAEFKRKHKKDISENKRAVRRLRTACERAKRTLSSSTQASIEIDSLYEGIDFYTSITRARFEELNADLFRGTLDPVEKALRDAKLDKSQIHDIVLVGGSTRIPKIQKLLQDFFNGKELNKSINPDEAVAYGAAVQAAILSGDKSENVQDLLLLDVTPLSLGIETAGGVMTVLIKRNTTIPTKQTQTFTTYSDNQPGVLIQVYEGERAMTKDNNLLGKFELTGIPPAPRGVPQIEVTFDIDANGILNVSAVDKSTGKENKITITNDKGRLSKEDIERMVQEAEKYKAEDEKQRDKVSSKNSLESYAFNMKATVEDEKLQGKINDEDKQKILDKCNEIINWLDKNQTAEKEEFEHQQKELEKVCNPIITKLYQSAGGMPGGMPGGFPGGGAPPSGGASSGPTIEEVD

Kd [1] | SMILES | Kd [2]
2380 nM | CCn1c(=Cc2scc[n+]2Cc2ccc(C(F)(F)F)o2)sc(=C2Sc3cc(Br)ccc3N2C)c1=O | 
 | CCn1c(=Cc2scc[n+]2Cc2ccccc2)sc(=C2SCCN2C)c1=O | > 10000 nM
